One block for each molecule: values may come before it.
How the values were obtained:
Rattus norvegicus [1] = species: Rattus norvegicus; assay: Ability to displace [125I]glucagon was determined; type: functional
Method in brief: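 Rat liver plasma membranes (male Sprague-Dawley; 50 μg protein/0.5 mL) in Tris-HCl 25 mM pH 7.5 with 1% BSA, incubated with [125I]glucagon (100 000 cpm, 25 fmol) and unlabelled peptide at various concentrations for 10 min at 30 °C. Then iced, filtered and washed, and filter radioactivity counted. Nonspecific binding taken with 1 μM unlabelled glucagon. Triplicates, repeated two or three times. IC50 from displacement curves.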

Rattus norvegicus [2] = species: Rattus norvegicus; assay: Compound tested for the inhibition of glucagon-mediated hyperglycemia in rats; type: functional; set-up: scale not given: the % may be the effect or the level left
Method in brief: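 Normal male Wistar rats under pentobarbital, femoral vein and artery catheterised. At time 0, glucagon 1 μg/kg and an excess of analogue were given together in the same 0.5 mL buffer bolus. Plasma glucose followed over 50 min as change from basal. Mean of 4-6 animals.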

Rattus norvegicus [3] = species: Rattus norvegicus; assay: Binding affinity against glucagon receptor was determined in rat by using adenylate cyclase assay; type: functional
Rattus norvegicus [4] = assay: Compound tested for the increase in blood glucose level in rats at a dose of 1 ug/kg in 10 min; type: functional, organism-based
Method in brief: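 Male Wistar rats (250-400 g), fed ad libitum, under pentobarbital (70 mg/kg) at 36-37 °C. Peptide given as a femoral-vein bolus in 0.5 mL NaCl 145 mM/Na2CO3 2 mM/0.25% BSA. Plasma glucose from femoral-artery samples at 0, 2, 5, 10, 20, 30, 40, 50 min, expressed as change from each rat's basal level. Buffer-only controls run. n = 4-6.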

- IC50 (Rattus norvegicus [1]): 13 nM
Molecule: CSCC[C@H](NC(=O)[C@H](CC(C)C)NC(=O)[C@H](Cc1c[nH]c2ccccc12)NC(=O)[C@H](CCC(N)=O)NC(=O)[C@@H](NC(=O)[C@H](Cc1ccccc1)NC(=O)[C@H](CCC(=O)O)NC(=O)[C@H](CCC(N)=O)NC(=O)[C@H](C)NC(=O)[C@H](CCCCN)NC(=O)[C@H](CCCCN)NC(=O)[C@H](CO)NC(=O)[C@H](CC(=O)O)NC(=O)[C@H](CC(C)C)NC(=O)[C@H](Cc1ccc(O)cc1)NC(=O)[C@H](CCCNC(=N)N)NC(=O)[C@H](CO)NC(=O)[C@H](Cc1cc(I)c(O)c(I)c1)NC(=O)[C@H](CC(=O)O)NC(=O)[C@H](CO)NC(=O)[C@@H](NC(=O)[C@H](Cc1ccccc1)NC(=O)[C@H](Cc1ccc(O)cc1)NC(=O)[C@@H](Cc1ccccc1)NC(=O)[C@H](CCC(N)=O)NC(=O)[C@H](CO)NC(=O)[C@@H](N)Cc1c[nH]cn1)[C@@H](C)O)C(C)C)C(=O)N[C@@H](CC(N)=O)C(=O)N[C@H](C(=O)O)[C@@H](C)O [listing 1 of 2 here]

Molecule: CSCC[C@H](NC(=O)[C@H](CC(C)C)NC(=O)[C@H](Cc1c[nH]c2ccccc12)NC(=O)[C@H](CCC(N)=O)NC(=O)[C@@H](NC(=O)[C@H](Cc1ccccc1)NC(=O)[C@H](CCC(=O)O)NC(=O)[C@H](CCC(N)=O)NC(=O)[C@H](C)NC(=O)[C@H](CCCCN)NC(=O)[C@H](CCCCN)NC(=O)[C@H](CO)NC(=O)[C@H](CC(=O)O)NC(=O)[C@H](CC(C)C)NC(=O)[C@H](Cc1ccc(O)cc1)NC(=O)[C@H](CCCNC(=N)N)NC(=O)[C@H](CO)NC(=O)[C@H](Cc1cc(I)c(O)c(I)c1)NC(=O)[C@H](CC(=O)O)NC(=O)[C@H](CO)NC(=O)[C@@H](NC(=O)[C@H](Cc1ccccc1)NC(=O)[C@H](Cc1ccc(O)cc1)NC(=O)[C@@H](Cc1ccccc1)NC(=O)[C@H](CCC(N)=O)NC(=O)[C@H](CO)NC(=O)[C@@H](N)Cc1c[nH]cn1)[C@@H](C)O)C(C)C)C(=O)N[C@@H](CC(N)=O)C(=O)N[C@H](C(=O)O)[C@@H](C)O [listing 2 of 2 here]
- Activity (Rattus norvegicus [2]): 50%

Molecule: GLUCAGON [listing 1 of 2 here]
- IC50 (Rattus norvegicus [1]): 6.7 nM

Molecule: GLUCAGON [listing 2 of 2 here]
- ED50 (Rattus norvegicus [3]): 9.6 nM
- Activity (Rattus norvegicus [4]): 95.1 mg/dL

— ChEMBL document CHEMBL1123808, “Synthesis of two glucagon antagonists: receptor binding, adenylate cyclase, and effects on blood plasma glucose levels” (J Med Chem, 1987)
